Assay results taken from ChEMBL document CHEMBL5331128, “Alicyclic Ring Size Variation of 4-Phenyl-2-naphthoic Acid Derivatives as P2Y14 Receptor Antagonists” (J Med Chem, 2023).
Active and inactive are the calls of the source.

Legend:
[1] = Acute toxicity in Wistar rat assessed as mortality at 1 to 10 mg/kg, ip and measured upto 24 hrs; type: organism-based; conditions: in vivo, dose 1-10 mg/kg
In short: (§1)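 Male Wistar rats; single dose at 1, 3 or 10 mg/kg i.p., or 0.5 mg/kg i.v. Animals were watched for mortality and morbidity over the experimental period, in the course of a plasma pharmacokinetic study.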

Mus musculus [2] = experiment: Anti-asthmatic activity against OVA/Aspergillus-sensitized protease-mediated C57BL/6J mouse model allergic asthma assessed as reduction in neutrophils in BAL fluid at 10 mg/kg,ip followed by 0.5 hrs OVA challenge and measured after 48 hrs; type: functional, organism-based; conditions: time 48.5 hrs
[3] = Half life in Wistar rat at 3 mg/kg, ip and measured upto 24 hrs; type: ADME, organism-based; conditions: in vivo
Mus musculus [4] = experiment: Protection against cardiac ischemia/reperfusion induced C57BL/6J mouse injury model assessed as reduction in infarct size at 2 mg/kg, sc prior to 0.5 hrs of myocardial ischemia and 48 h of reperfusion (Rvb= 26.4%); type: functional; design: scale not given: the % may be the effect or the level left; conditions: time 48.5 hrs
[5] = Intraperitoneal bioavailability in Wistar rat at 3 mg/kg and measured upto 24 hrs; conditions: in vivo, ip
[6] = Stability in rat plasma assessed as parent compound remaining at 1 uM and measured at 120 mins by LC-MS/MS analysis; type: ADME, cell-free; conditions: 2 h
In short: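 Plasma from human, rat and mouse; percent parent remaining at 120 min.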

Cytochrome P450 1A2 = biological target: T1, Cytochrome P450 1A2 (Homo sapiens, UniProt P05177); experiment: Inhibition of CYP1A2 (unknown origin); type: ADME
T1 sequence (P05177 whole entry): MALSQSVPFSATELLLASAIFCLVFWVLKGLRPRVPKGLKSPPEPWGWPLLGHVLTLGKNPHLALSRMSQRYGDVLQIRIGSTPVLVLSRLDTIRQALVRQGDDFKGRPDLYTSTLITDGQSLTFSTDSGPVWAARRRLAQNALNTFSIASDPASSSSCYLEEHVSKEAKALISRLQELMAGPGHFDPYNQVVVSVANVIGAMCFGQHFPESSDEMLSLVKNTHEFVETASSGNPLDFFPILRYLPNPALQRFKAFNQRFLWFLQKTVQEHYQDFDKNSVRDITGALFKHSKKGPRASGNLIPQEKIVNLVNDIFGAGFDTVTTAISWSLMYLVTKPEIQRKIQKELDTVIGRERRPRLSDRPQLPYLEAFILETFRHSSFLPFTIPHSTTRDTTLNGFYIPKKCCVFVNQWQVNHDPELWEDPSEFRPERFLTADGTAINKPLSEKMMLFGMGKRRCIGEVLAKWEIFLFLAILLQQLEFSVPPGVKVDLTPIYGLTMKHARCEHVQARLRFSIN

[7] = Selectivity ratio, ratio of IC50 for displacement of fluorescent tracer 4-(4-(1-(4-(1-(6-(3-carboxylato-4-(3-iminio-3H-xanthen-9-yl)benzamido)hexyl)-4,5-dihydro-1H-pyrrol-3-yl)butyl)piperidin-1-ium-4-yl)phenyl)-7-(4-(trifluoromethyl)phenyl)-2-naphthoate from mouse P2Y14R stably expressed in human HEK293 cells to IC50 for displacement of fluorescent tracer 4-(4-(1-(4-(1-(6-(3-carboxylato-4-(3-iminio-3H-xanthen-9-yl)benzamido)hexyl)-4,5-dihydro-1H-pyrrol-3-yl)butyl)piperidin-1-ium-4-yl)phenyl)-7-(4-(trifluoromethyl)phenyl)-2-naphthoate from human P2Y14R stably expressed in CHO cells; type: cell-based
[8] = Stability in simulated gastric fluid assessed as parent compound remaining after 120 mins; type: ADME; conditions: simulated gi fluid, 2 h
In short: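 Incubation in simulated gastric or intestinal fluid; percent parent remaining read at 120 min.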

Mus musculus [9] = experiment: Antiallodynic activity in CCI surgery neuropathic pain Hsd:ICR mouse model assessed as reversal of mechano-allodynia by measuring paw withdrawal threshold at 10 micromol/kg,po and measured upto 6 hrs by von frey test; type: functional, organism-based; conditions: dose 10.0 µmol/kg
In short: (§2)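 CCI neuropathic pain in adult male CD-1 mice. Single oral gavage dose of 10 μmol/kg on day 7 post-surgery. Vehicle 5% DMSO + 10% (Kolliphor HS 15:DMSO 5:95) in 0.5% methylcellulose, 0.2 mL. Von Frey paw withdrawal threshold on both hindpaws. Mean ± SD; two-way ANOVA with Dunnett's test.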

Cytochrome P450 2C9 = Cytochrome P450 2C9 (Homo sapiens, UniProt P11712); experiment: Inhibition of CYP2C9 (unknown origin); type: ADME
[10] = Microsomal stability in rat liver microsomes assessed as half life; type: ADME, Microsome
Mus musculus [11] = experiment: Antiallodynic activity in CCI surgery neuropathic pain Hsd:ICR mouse model assessed as reversal of mechano-allodynia by measuring paw withdrawal threshold at 10 micromol/kg,po and measured at 1 hrs by von frey test; type: functional, organism-based; conditions: dose 10.0 µmol/kg; in short: as §2
Mus musculus [12] = experiment: Anti-asthmatic activity against OVA/Aspergillus-sensitized protease-mediated C57BL/6J mouse model allergic asthma assessed as reduction in macrophages in BAL fluid at 10 mg/kg,ip followed by 0.5 hrs OVA challenge and measured after 48 hrs; type: functional, organism-based; conditions: time 48.5 hrs
[13] = biological target: T2, Muscarinic acetylcholine receptor M5 (Homo sapiens, UniProt P08912); experiment: Displacement of […] from human muscarinic M5 receptor assessed as inhibition constant by radioligand displacement assay
T2 sequence (P08912 whole entry): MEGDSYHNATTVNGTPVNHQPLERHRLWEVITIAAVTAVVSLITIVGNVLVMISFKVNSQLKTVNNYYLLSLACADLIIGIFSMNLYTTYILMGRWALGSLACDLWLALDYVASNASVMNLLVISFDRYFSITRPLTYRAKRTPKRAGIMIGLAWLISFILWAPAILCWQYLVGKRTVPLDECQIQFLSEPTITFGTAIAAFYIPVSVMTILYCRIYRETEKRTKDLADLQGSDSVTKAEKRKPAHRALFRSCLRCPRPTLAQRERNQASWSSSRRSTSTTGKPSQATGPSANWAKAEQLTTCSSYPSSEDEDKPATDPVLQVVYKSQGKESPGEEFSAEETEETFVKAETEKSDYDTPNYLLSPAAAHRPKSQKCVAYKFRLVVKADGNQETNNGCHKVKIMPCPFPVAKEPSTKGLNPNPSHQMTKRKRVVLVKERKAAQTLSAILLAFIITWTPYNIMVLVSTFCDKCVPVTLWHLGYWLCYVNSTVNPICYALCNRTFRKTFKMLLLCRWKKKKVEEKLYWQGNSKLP

[14] = Acute toxicity in Wistar rat assessed as morbidity at 0.5 mg/kg, iv and measured upto 24 hrs; type: organism-based; conditions: in vivo; in short: as §1
[15] = Cmax in Wistar rat plasma at 1 mg/kg, ip and measured upto 24 hrs; type: ADME, organism-based; design: time < 24 hrs, dose 1 mg/kg, route ip
[16] = biological target: Voltage-gated inwardly rectifying potassium channel KCNH2 (Homo sapiens, UniProt Q12809); experiment: Inhibition of human ERG stably expressed in human HEK293 cells incubated for 2 hrs by TAMRA based fuorescence polarization assay; type: toxicity, cell-based
In short: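 hERG inhibition measured in a fluorescent dye-binding assay.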

[17] = Acute toxicity in Wistar rat assessed as mortality at 0.5 mg/kg, iv and measured upto 24 hrs; type: organism-based; conditions: in vivo; in short: as §1
[18] = Protein binding in human plasma assessed as bound fraction; type: ADME, cell-free
Cytochrome P450 2D6 = Cytochrome P450 2D6 (Homo sapiens, UniProt P10635); experiment: Inhibition of CYP2D6 (unknown origin); type: ADME
[19] = Half life in Wistar rat at 0.5 mg/kg, iv and measured upto 24 hrs; type: ADME, organism-based; conditions: in vivo
[20] = Microsomal stability in mouse liver microsomes assessed as half life; type: ADME, Microsome

Chain of Voltage-gated inwardly rectifying potassium channel KCNH2 (Q12809 whole entry): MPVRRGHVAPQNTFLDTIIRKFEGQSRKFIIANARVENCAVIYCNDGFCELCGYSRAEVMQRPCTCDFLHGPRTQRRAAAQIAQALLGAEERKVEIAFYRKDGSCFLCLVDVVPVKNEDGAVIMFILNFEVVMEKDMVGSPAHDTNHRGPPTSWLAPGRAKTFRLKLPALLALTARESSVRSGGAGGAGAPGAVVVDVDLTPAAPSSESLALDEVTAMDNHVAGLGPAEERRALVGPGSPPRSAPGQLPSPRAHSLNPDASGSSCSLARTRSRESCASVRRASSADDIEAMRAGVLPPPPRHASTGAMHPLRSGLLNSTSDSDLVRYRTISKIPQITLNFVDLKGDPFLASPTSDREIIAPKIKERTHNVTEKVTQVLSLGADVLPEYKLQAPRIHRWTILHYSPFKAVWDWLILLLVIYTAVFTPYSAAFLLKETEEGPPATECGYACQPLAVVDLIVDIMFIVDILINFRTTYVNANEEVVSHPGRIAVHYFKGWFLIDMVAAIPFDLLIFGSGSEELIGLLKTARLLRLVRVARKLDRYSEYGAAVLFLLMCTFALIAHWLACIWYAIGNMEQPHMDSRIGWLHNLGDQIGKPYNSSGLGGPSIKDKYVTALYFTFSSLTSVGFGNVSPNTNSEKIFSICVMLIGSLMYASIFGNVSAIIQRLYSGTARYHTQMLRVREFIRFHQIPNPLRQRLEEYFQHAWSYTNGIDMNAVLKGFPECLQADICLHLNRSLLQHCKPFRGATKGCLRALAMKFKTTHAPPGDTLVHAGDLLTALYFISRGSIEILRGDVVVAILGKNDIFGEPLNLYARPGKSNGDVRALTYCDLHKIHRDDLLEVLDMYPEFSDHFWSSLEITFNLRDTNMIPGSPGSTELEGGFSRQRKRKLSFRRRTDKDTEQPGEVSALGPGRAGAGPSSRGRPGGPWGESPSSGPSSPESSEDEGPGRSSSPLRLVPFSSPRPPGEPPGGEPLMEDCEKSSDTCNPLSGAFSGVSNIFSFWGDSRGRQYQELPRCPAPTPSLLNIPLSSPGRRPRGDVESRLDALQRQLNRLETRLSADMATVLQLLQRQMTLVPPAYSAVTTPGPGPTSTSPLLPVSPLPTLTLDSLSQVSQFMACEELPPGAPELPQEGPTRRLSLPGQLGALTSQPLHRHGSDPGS
Chain of Cytochrome P450 2D6 (P10635 whole entry): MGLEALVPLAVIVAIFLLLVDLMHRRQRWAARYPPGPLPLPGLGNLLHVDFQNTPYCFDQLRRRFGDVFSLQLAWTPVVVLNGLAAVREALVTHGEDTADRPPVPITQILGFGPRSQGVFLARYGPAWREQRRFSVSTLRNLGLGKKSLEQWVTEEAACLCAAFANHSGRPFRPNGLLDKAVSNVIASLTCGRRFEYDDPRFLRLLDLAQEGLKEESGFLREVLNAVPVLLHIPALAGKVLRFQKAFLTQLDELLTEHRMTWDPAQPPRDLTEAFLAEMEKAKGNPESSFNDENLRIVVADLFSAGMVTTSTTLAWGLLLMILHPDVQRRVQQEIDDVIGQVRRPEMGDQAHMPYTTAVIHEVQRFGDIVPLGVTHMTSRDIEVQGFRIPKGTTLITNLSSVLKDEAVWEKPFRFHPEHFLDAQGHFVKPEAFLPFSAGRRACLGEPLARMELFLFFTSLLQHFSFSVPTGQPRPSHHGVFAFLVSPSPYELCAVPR
Chain of Cytochrome P450 2C9 (P11712 whole entry): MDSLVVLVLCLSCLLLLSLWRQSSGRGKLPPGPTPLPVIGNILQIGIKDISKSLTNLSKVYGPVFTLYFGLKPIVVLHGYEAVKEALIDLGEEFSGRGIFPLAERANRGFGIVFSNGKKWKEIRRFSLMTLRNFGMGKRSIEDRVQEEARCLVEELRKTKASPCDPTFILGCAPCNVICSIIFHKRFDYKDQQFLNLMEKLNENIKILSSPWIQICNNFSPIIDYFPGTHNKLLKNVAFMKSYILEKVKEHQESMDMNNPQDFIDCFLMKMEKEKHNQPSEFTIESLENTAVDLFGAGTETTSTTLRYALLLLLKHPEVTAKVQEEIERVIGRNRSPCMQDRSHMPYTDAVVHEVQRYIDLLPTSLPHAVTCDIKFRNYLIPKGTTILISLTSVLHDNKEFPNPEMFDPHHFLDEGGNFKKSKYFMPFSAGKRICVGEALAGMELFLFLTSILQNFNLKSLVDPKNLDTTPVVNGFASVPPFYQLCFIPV

O=C(O)c1cc(-c2ccc([C@]3(O)[C@@H]4CNC[C@H]3C4)cc2)c2ccc(-c3ccc(C(F)(F)F)cc3)cc2c1
Activity [1]: Non-Toxic
Activity (Mus musculus [2]): inactive
t1/2 [3]: 4.32 h
Activity (Mus musculus [4]): 31.8%
bioavailability [5]: 114%
Stability [6]: 81.3%
IC50 (Cytochrome P450 1A2): > 30 µM
Ratio IC50 [7]: 0.811
Stability [8]: 69.8%
Activity (Mus musculus [9]): Active
IC50 (Cytochrome P450 2C9): > 30 µM
t1/2 [10]: 5.7 h
Activity (Mus musculus [11]): Active
Activity (Mus musculus [12]): inactive
Ki [13]: 6 µM
Activity [14]: Non-Toxic
Cmax [15]: 500 nM
IC50 [16]: > 30 µM
Activity [17]: Non-Toxic
PPB [18]: 99.3%
IC50 (Cytochrome P450 2D6): > 30 µM
t1/2 [19]: 2.36 h
t1/2 [20]: 5.92 h
